Series [1] is described as follows: High-throughput metabolic stability assay, rat liver microsomes. Format: in vitro ADME. The conditions noted are these: predicted from in vitro metabolic stability. In a few lines:
(§1)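 Predicted hepatic metabolic clearance from a high-throughput metabolic stability assay. Systems: pooled human, rat or mouse liver microsomes, or freshly harvested rat hepatocytes. Output is predicted blood clearance (CLb) in L h−1 kg−1.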

A further series in a line: Hydrolytic stability. The series is classed as physicochemical. In a few lines: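 Test compound stirred for 24 hours in buffers: pH 2.0 and pH 4.5 citrate, pH 6.5 and pH 7.4 phosphate-buffered saline, pH 8.0 sodium borate. Hydrolytic stability is expressed as percent test compound recovered at 24 h.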
Series [2] is described as follows: High-throughput metabolic stability assay, human liver microsomes. The series is classed as in vitro ADME. The conditions noted are these: predicted from in vitro metabolic stability. The method in brief: as §1
Series [3] deals with freshly harvested rat hepatocytes (rHep). As to the kind of experiment: High-throughput metabolic stability assay, rat hepatocytes. To be noted: predicted from in vitro metabolic stability. Format: in vitro ADME. In a few lines:
as §1

In the next series the test system is Caco2. Briefly: Bidirectional Caco2 permeability assay. Format: in vitro ADME. The conditions noted are these: Caco2, P app B–A/P app A–B.
Series [4] is described as follows: Bidirectional Caco2 permeability assay. Format: in vitro ADME. The conditions noted are these: human, Caco-2. On the technique in general: Caco-2 monolayers are a common model of the intestinal barrier.
Series [5] is described as follows: High-throughput metabolic stability assay, mouse liver microsomes. The conditions noted are these: predicted from in vitro metabolic stability. The series is classed as in vitro ADME. In a few lines:
as §1

The values that follow come from paper PMC5698725 (Chemistry (Weinheim an Der Bergstrasse, Germany), 2017).

In the case of `N=S(=O)(c1ccccc1)N1CCCCC1` (stereo not shown) [2 a, 1 ‐(S‐Phenylsulfonimidoyl)piperidine], the “CLb rLMs (predicted blood clearance)” value in series [1] is 3.0 L/h/kg. In addition, the “Recovered test compound (hydrolytic stability)” value in the series “Hydrolytic stability” (all tested pH values (2.0–8.0), 24 hours with stirring) came to 100%. Also, the recovery at 24 h was 100% in the series “Hydrolytic stability” (citrate buffer, pH 2); 100% in “Hydrolytic stability” (citrate buffer, pH 4.5); 100% in the series “Hydrolytic stability” (phosphate-buffered saline, pH 6.5); 100% in “Hydrolytic stability” (phosphate-buffered saline, pH 7.4); 100% in the series “Hydrolytic stability” (sodium borate buffer, pH 8). Moreover, the “CLb hLMs (predicted blood clearance)” value in series [2] was 0.04 L/h/kg. Moreover, in series [3], the “CLb rHep (predicted blood clearance)” value is 3.6 L/h/kg. Moreover, the figures for the efflux ratio entry (in the series with Caco2; in series [4]) were “no evidence of efflux” and 0.59, respectively. The same molecule gave a Papp A→B in series [4] of 378 nm/s. The “CLb mLMs (predicted blood clearance)” value in series [5] is 1.1 L/h/kg.

Broadly, the efflux ratio is a quotient of directional permeabilities that is used to spot active efflux. By Papp A→B is commonly meant the apparent permeability from the apical to the basolateral side of a cell layer. The low end stands for slow passage, the high end for fast passage.
